Granule exo inh: lytic granule exocytosis inhibition; inhibition, % at 10 µM; actives 0.66% (n = 360,000); TALL-104 LAMP-1 surface exposure, flow cytometry; cells stimulated with thapsigargin and PMA;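 active means inhibition above about 55%, limit read from the data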
PfG6PD inh: PfG6PD (Plasmodium falciparum) enzyme inhibition; inhibition, % at 20 µM; AID 504690; PfGluPho enzyme, NADPH resazurin-diaphorase fluorescence; actives 0.78% (n = 350,000);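 active means inhibition reaching at least a set limit at 20 µM in the primary screen, cut at about 59% in these data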;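 further: 0% = DMSO wells with substrate and 100% = DMSO wells lacking glucose-6-phosphate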
ABHD5-PLIN5 inh: blocks binding of human ABHD5 to perilipin-5; Split G. princeps luciferase complementation, luminescence, 4 h; inhibition, % at 4 µM; actives 0.78% (n = 360,000); Q00G26+Q8WTS1;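 active means inhibition above the mean inhibition across every tested compound plus 3 SD, cut at about 22% in these data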;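 further: 0% = DMSO only wells and the 100% control is not disclosed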
HKDC1 inhibitor: inhibitors of human hexokinase HKDC1. Q2TB90. recombinant HKDC1, G6PDH/diaphorase resazurin coupled fluorescence. inhibition, % at 20 µM. actives 0.16% (n = 340,000);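 active means inhibition above about 35% when tested at 20 µM, limit read from the data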;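 further: plate controls were DMSO wells with enzyme for no effect and DMSO wells lacking enzyme for full effect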
Target sequence (Q2TB90 whole entry, looked up): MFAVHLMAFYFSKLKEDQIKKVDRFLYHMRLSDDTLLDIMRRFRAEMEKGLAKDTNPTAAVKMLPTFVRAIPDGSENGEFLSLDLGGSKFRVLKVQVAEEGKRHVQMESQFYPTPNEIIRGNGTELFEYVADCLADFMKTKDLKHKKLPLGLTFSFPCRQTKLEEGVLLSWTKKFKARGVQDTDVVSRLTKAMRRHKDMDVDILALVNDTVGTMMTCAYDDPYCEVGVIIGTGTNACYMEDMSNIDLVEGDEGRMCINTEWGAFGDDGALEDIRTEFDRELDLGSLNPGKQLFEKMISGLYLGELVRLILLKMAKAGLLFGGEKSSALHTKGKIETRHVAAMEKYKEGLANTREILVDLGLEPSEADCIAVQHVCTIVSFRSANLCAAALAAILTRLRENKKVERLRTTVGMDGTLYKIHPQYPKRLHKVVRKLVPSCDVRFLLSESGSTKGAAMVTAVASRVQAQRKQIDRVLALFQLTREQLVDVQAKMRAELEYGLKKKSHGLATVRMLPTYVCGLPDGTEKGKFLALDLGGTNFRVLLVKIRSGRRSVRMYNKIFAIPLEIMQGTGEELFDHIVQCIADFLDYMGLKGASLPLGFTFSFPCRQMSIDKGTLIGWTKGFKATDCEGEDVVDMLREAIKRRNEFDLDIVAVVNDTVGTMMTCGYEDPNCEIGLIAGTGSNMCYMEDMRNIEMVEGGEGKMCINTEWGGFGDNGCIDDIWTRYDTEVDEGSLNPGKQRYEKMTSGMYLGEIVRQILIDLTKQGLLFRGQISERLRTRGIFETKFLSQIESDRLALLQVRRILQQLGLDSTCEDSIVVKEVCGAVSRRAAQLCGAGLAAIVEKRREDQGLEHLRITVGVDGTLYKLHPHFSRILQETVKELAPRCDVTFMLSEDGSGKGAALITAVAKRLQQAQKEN
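Assay system – recombinant HKDC1 (HK5) hexokinase enzyme, produced in-house · Input – HKDC1 at 5 µg/mL · Reagent – glucose plus 1 mM ATP as hexokinase substrates · Timing – 90 min reaction incubation at room temperature, dark · Measured by – G6PDH/diaphorase-coupled fluorescence, 1 mM NADP, 100 µM resazurin, 525/613 nm · Benchmarks – DMSO-enzyme wells negative, buffer-substituted wells positive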
HKDC1 act conf2: confirmation of human HKDC1 activators; shares compounds with HKDC1 inhibitor; recombinant HKDC1, G6PDH/diaphorase resazurin fluorescence; active compounds read low; inhibition, % at 20 µM; actives 14% (n = 740);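 active means inhibition at or below a set negative limit, negative inhibition meaning the enzyme was activated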
* = called active by the depositor; nt = no result shown. This is a sample that favours compounds with a hit; in the whole collection about 2.2% have one here.

SMILES	Granule exo inh	PfG6PD inh	ABHD5-PLIN5 inh	HKDC1 inhibitor	HKDC1 act conf2
CS(=O)(=O)c1ccc(Cl)c(NC(=O)COC(=O)CCCN2C(=O)c3cccc4cccc(c34)C2=O)c1	-3	-13	2	3	nt
CC(=NNC(=S)Nc1cccc(C)c1)c1ccccn1	0	44	1	-38	-60*
COc1ccc(CCNCC(O)COc2cccc(Br)c2)cc1OC (configuration not stated)	9	-2	5	0	nt
CCCCC1=CC2=CC(=O)C(C)(OC(=O)CC)C(=O)C2=CN1Cc1ccco1 (configuration not stated)	1	35	-2	15	nt
COC(=O)C1=C(C(=O)OC)[C@]2([C@@H]3CC=CCN[C@@H](Cc4ccccc4)C(=O)N3Cc3ccccc3)C=C[C@H]1O2	13	18	-4	4	nt
O=C(c1c[nH]c(C(=O)C(Cl)(Cl)Cl)c1)c1c(F)cccc1F	14	-1	0	38*	14
COCCN(C(=O)COC(=O)c1cc2c(s1)CCC2)c1c(N)n(Cc2ccccc2)c(=O)[nH]c1=O	7	8	9	35*	16
O=C(NC(=S)NNC(=O)c1ccccc1O)c1ccco1	4	-33	3	-44	15
CC(C)(C)OC(=O)C[C@H]1C/C=C\C[C@@H](CC(=O)NCCO)C(=O)N[C@H](C(C)(C)C)COC1=O	0	17	-10	-8	nt
Cc1cc(C)n2c(=O)[nH]nc2c1	-2	-6	-6	3	nt
O=C(CCN1C(=O)/C(=C/c2ccccc2Cl)SC1=S)NCCc1ccc(O)cc1	0	-5	-2	-1	nt
O=C(O)c1ccc2c(=O)n(-c3ccccc3)c(=S)[nH]c2c1	-7	29	-1	84*	-2
COc1ccc(-c2nc3c(c(=O)n(C)c(=O)n3C)n2CC2CC(c3ccccc3)=NO2)cc1OC (configuration not stated)	19	-51	8	-48	-33*
Cc1ccc(N=Nc2ccc(O)c3ncccc23)cc1C	0	-20	1	-43	-40*
CCN1C(=O)Cc2cc(S(=O)(=O)N3CCOCC3)ccc21	1	-13	-8	-1	nt
CCSc1nnc(NC(=O)c2ccccn2)s1	-2	-6	14	5	nt
O=C1c2ccccc2C(=Cc2cccnc2)c2ccccc21	0	28	7	nt	nt
O=C(N/N=C/c1ccc[nH]1)c1sc2ccccc2c1Cl	-5	1	-5	-42	-30
COc1ccccc1/C=C\C(=O)NCC(=O)N/N=C/c1ccc(O)cc1O	5	-30	-4	-41	-32
CCOc1ccc(CCNC(=O)c2ccc3c(=O)[nH]c4c(C(=O)NC(C)C)sc(=S)n4c3c2)cc1	5	4	-2	41*	26
O=C(N/N=C/c1ccc(O)cc1O)c1ccc(CN2C(=O)c3cccc4cccc2c34)cc1	-2	38	6	-41	-22
O=c1oc2cc(Oc3c([N+](=O)[O-])cc(C(F)(F)F)cc3[N+](=O)[O-])ccc2c2c1CCCC2	-3	14	18	40*	3
CCCCNC(=O)c1sc(=S)n2c1[nH]c(=O)c1ccccc12	0	23	-7	38*	56
Cc1c(NS(=O)(=O)c2cccc(C(=O)OCC(=O)c3ccc(Cl)cc3)c2)c(=O)n(-c2ccccc2)n1C	5	-18	-7	2	nt
COC(=O)c1[nH]c2ccc(F)cc2c1NS(=O)(=O)c1ccc(F)c(C)c1	0	20	4	0	nt
SMILES	Granule exo inh	PfG6PD inh	ABHD5-PLIN5 inh	HKDC1 inhibitor	HKDC1 act conf2
O=C(c1c[nH]c(C(=O)C(Cl)(Cl)Cl)c1)c1ccccc1F	-11	-6	1	37*	1
Cc1nn(-c2ccccc2)c(Cl)c1CN(C(=O)CCl)c1ccc(Cl)cc1	9	-5	12	38*	13
O=C(CN1CCCc2ccccc21)N/N=C/c1ccc(O)cc1O	2	-14	0	-43	-34
Cc1ccc(-c2n[nH]c(=S)n2C)cc1	-2	18	2	-3	nt
CCCc1nc2oc3c(OC)ncnc3c2c2c1COC(C)(C)C2	-5	46	-7	37*	42
CCCc1nc2nc(C)c(NS(=O)(=O)c3ccc(Cl)cc3)c(=O)n2[nH]1	14	-9	0	-3	nt
O=C(Nc1ccc(S(=O)(=O)Nc2ncccn2)cc1)c1ccc2ncsc2c1	-4	15	-7	34	33
CC(=NNC(=S)N1CC2CCC(CC2)C1)c1cnccn1	-22	33	-1	-47	-31
Cc1cc(C)cc(-n2c(N)c(C(=O)Nc3c(C)n(C)n(-c4ccccc4)c3=O)c3nc4ccccc4nc32)c1	-2	14	-1	38*	-33
Cc1ccc(NC(=O)CN2CCCC2)c2c1CC(C)(C)O2	-2	0	-1	-6	nt
Cc1ccc(Sc2c([N+](=O)[O-])ncn2C)cc1	-3	-1	2	2	nt
Cc1ccc(NC(=O)CSC(C)C(=O)OCC(=O)N2CCN(C(=O)c3ccco3)CC2)cc1 (configuration not stated)	2	-2	-1	-6	nt
COc1ccc(C(C)=O)cc1COC(=O)c1cccnc1Cl	15	15	-10	-8	nt
Oc1c(CN2CCOCC2)cc(-c2ccccc2)cc1CN1CCOCC1	2	3	2	-6	nt
O=C(O)c1cccc(-n2cccc2/C=C2/NC(=O)N(c3ccc(Cl)cc3)C2=O)c1	9	18	15	61*	37
O=C(O)c1ccc(NC2=C(Cl)C(=O)c3ccccc3C2=O)cc1	70*	-89	3	-131	-94*
Cc1noc(C)c1NC(=O)N(C)C[C@@H]1Oc2ccc(NC(=O)C3CCCCC3)cc2C(=O)N([C@@H](C)CO)C[C@H]1C	-26	0	-12	-6	nt
CC1CCCCC12NC(=O)N(CC(=O)NCC(=O)Nc1ccc(F)c(F)c1F)C2=O (configuration not stated)	0	8	-1	12	nt
COc1ccccc1NC(=S)NN=C(C)c1ccccn1	-4	25	0	-41	-61*
O=C(O)c1ccc(S(=O)(=O)/N=C2\C=C(Nc3ccccc3F)C(=O)c3ccccc32)cc1	27	93*	-30	81*	76
O=C(O)c1ccccc1NS(=O)(=O)c1ccc(N/N=C/c2cccc(O)c2O)c([N+](=O)[O-])c1	-1	-49	-8	36*	26
O=C(CNC(=O)c1cccs1)N/N=C/c1ccc(O)cc1O	0	-28	1	-46	-26
COc1ccc(-n2c(C)cc(C(=O)CCl)c2C)cc1	12	-3	11	35*	34
COc1ccc(C(=O)NCC2(c3ccc(OC)c(OC)c3)CCCC2)cc1OC	-2	-10	-2	nt	nt
CCCCNc1ccc(C(=O)O)cc1	2	-13	-10	-9	nt
O=C(c1ccccc1)c1n[nH]c(-c2ccccc2)cc1=O	2	-3	1	-42	16

From PubChem
